We go through two substances from PMC3232455 (Molecular therapy : the journal of the American Society of …, 2011).

The test system of one data set is CLL cells. Nature of the data set: MTT cell viability assay in primary CLL samples. The class given is cell-based, human. As to conditions: six fresh primary CLL patient samples, 24 hours with 0-20 μM peptide. The method, boiled down: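 Human PBMCs isolated from fresh patient blood by density centrifugation and kept in RPMI 1640 with 10% FBS and penicillin/streptomycin. Seeded at 3 × 10^5 cells/well with 0–20 µmol/l unlabelled test peptide under tissue-culture conditions, then MTT read-out. Viability expressed as percentage of untreated controls.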
A general note: Formazan colour is commonly taken as a measure of viable cells.

A further data set deals with HeLa and glioma cells. As to conditions: cited from earlier work.

For the substance “NH2-asrslhslaG-Ahx-rrrrrrrrGC-COOH [asr-a-r8]”, the “Cell viability (in words)” value in the data set with CLL cells is “no loss of viability”.
Regarding FFLIPKG-R8, the “Cell uptake and distribution (in words)” value in the data set on HeLa and glioma cells was “diffusely label the cytoplasm within five minutes”.
